Experimental data reported in ChEMBL document CHEMBL1671644, “Inhibition of human immunodeficiency virus type 1 infection by the candidate microbicide dapivirine, a nonnucleoside reverse transcriptase inhibitor” (Antimicrob Agents Chemother, 2009).

What was measured:
[1] = test system: Human immunodeficiency virus 1; assay: Antiviral activity against HIV-1 subtype D V022818 infected in human MT4 cells assessed as inhibition of viral replication relative to HIV-1 3B; assay type: functional
How it was run: (§1)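 MT-4 cells (3 x 10^4/well) infected with site-directed mutants or recombinant clinical isolates (200 TCID50/well) with drug, cultured 3 to 5 days. Viability read by MTT colorimetric antivirogram assay. IC50 by nonlinear regression; fold change = IC50 for the test isolate / IC50 for wild-type HIV-1 IIIB tested in parallel (mean or median).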

[2] = Selectivity index, ratio of CC50 for human TZM-bl cells to IC50 for HIV-1 Bal; assay type: functional
How it was run: (§2)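 Selectivity index is CC50/IC50, using values determined in the same time period. CC50 was measured by MTT for TZM-bl and PM-1 cells and by trypan blue exclusion after 14 days for macrophages. Both were fitted by nonlinear regression.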

[3] = test system: Human immunodeficiency virus 1; assay: Antiviral activity against HIV-1 subtype C V022831 infected in human MT4 cells assessed as inhibition of viral replication relative to HIV-1 3B; assay type: functional; how it was run: as §1
[4] = test system: Human immunodeficiency virus 1; assay: Antiviral activity against HIV-1 subtype F V029522 infected in human MT4 cells assessed as inhibition of viral replication relative to HIV-1 3B; assay type: functional; how it was run: as §1
[5] = test system: Human immunodeficiency virus 1; assay: Antiviral activity against HIV-1 subtype CRF05_DF V022823 infected in human MT4 cells assessed as inhibition of viral replication relative to HIV-1 3B; assay type: functional; how it was run: as §1
[6] = test system: Human immunodeficiency virus 1; assay: Antiviral activity against HIV-1 subtype C V022829 infected in human MT4 cells assessed as inhibition of viral replication relative to HIV-1 3B; assay type: functional; how it was run: as §1
[7] = test system: Human immunodeficiency virus 1; assay: Antiviral activity against HIV-1 subtype B V022809 infected in human MT4 cells assessed as inhibition of viral replication relative to HIV-1 3B; assay type: functional; how it was run: as §1
[8] = test system: Human immunodeficiency virus 1; assay: Antiviral activity against HIV-1 subtype D V022832 infected in human MT4 cells assessed as inhibition of viral replication relative to HIV-1 3B; assay type: functional; how it was run: as §1
[9] = test system: Human immunodeficiency virus 1; assay: Antiviral activity against HIV-1 subtype CRF05_DF V022833 harboring NNRTI V179I mutant infected in human MT4 cells assessed as inhibition of viral replication relative to HIV-1 3B; assay type: functional; how it was run: as §1
[10] = test system: Human immunodeficiency virus 1; assay: Antiviral activity against HIV-1 subtype CRF02_AG V022808 infected in human MT4 cells assessed as inhibition of viral replication relative to HIV-1 3B; assay type: functional; how it was run: as §1
[11] = test system: Human immunodeficiency virus 1; assay: Antiviral activity against HIV-1 Bal infected in human TZM-bl cells after 24 hrs by luciferase reporter gene assay in presence of 12.5% cervical mucus; assay type: functional, organism-based; conditions: Human immunodeficiency virus 1, Bal
How it was run: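 TZM-bl cells (5 x 10^4/well), cultured overnight, pretreated first with cervical mucus simulant (12.5% final) and then drug (1 h), then infected with HIV-1 BaL (200 TCID50/ml). After 24 h, cells lysed and luciferase read. IC50 versus drug-free control by nonlinear regression; effect of mucus tested by ANOVA with Bonferroni and t tests.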

[12] = test system: Human immunodeficiency virus 1; assay: Antiviral activity against HIV-1 Bal infected in 24 hrs 100 to 1000 nM compound pretreated human ectocervical explant tissue assessed as prolonged inhibition of viral infection post compound removal measured after 2 days post compound removal; assay type: functional
How it was run: (§3)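 Ectocervical explants were exposed to drug (0.01–10 µM) for 2 or 24 h at 37°C and washed. They received HIV-1BaL (2 h) on day 0, 2, 4 or 6 after drug removal, with no drug present. Read-outs at 10 days post-exposure: explant p24 ELISA, tissue proviral DNA by qPCR, and p24 in migratory cell–PM-1 cocultures. Three donors (2 h) or two donors (24 h), triplicate.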

[13] = test system: Human immunodeficiency virus 1; assay: Antiviral activity against HIV-1 SM012 harboring NNTRI 108I mutant infected in human MT4 cells assessed as inhibition of viral replication relative to HIV-1 3B; assay type: functional; how it was run: as §1
[14] = test system: Human immunodeficiency virus 1; assay: Antiviral activity against HIV-1 SM030 harboring NNTRI 100I mutant infected in human MT4 cells assessed as inhibition of viral replication relative to HIV-1 3B; assay type: functional; how it was run: as §1
[15] = test system: Human immunodeficiency virus 1; assay: Antiviral activity against HIV-1 Bal infected in human TZM-bl cells after 24 hrs by luciferase reporter gene assay; assay type: functional, organism-based; conditions: Human immunodeficiency virus 1, Bal
How it was run: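 TZM-bl cells (5 x 10^4/well), cultured overnight, pretreated with drug 1 h, then infected with HIV-1 BaL (200 TCID50/ml). After 24 h, cells washed and lysed and luciferase read. Drug-treated wells compared with untreated controls; IC50 (infection at 50% of drug-free control) by nonlinear regression.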

[16] = test system: Human immunodeficiency virus 1; assay: Antiviral activity against HIV-1 Bal infected in 2 hrs 1000 nM compound pretreated human ectocervical explant tissue assessed as prolonged inhibition of viral infection post compound removal measured after 2 days post compound removal; assay type: functional; how it was run: as §3
[17] = test system: Human immunodeficiency virus 1; assay: Antiviral activity against HIV-1 SM052 harboring NNTRI 101E and 103N mutant infected in human MT4 cells assessed as inhibition of viral replication relative to HIV-1 3B; assay type: functional; how it was run: as §1
[18] = Selectivity index, ratio of CC50 for human monocyte derived macrophages to IC50 for HIV-1 Bal; assay type: functional; how it was run: as §2
[19] = test system: Human immunodeficiency virus 1; assay: Antiviral activity against HIV-1 subtype H V029523 harboring NNRTI K101Q and V179I mutant infected in human MT4 cells assessed as inhibition of viral replication relative to HIV-1 3B; assay type: functional; how it was run: as §1
[20] = test system: Human immunodeficiency virus 1; assay: Antiviral activity against HIV-1 subtype B V022814 infected in human MT4 cells assessed as inhibition of viral replication relative to HIV-1 3B; assay type: functional; how it was run: as §1
[21] = test system: Human immunodeficiency virus 1; assay: Antiviral activity against HIV-1 Bal infected in 24 hrs 100 to 1000 nM compound pretreated human ectocervical explant tissue assessed as prolonged inhibition of viral infection post compound removal measured after 6 days post compound removal; assay type: functional; how it was run: as §3
[22] = Selectivity index, ratio of CC50 for human TZM-bl cells to IC50 for HIV-1 3B; assay type: functional; how it was run: as §2
[23] = test system: Human immunodeficiency virus 1; assay: Antiviral activity against HIV-1 SM002 harboring NNTRI 181C mutant infected in human MT4 cells assessed as inhibition of viral replication relative to HIV-1 3B; assay type: functional; how it was run: as §1
[24] = Cytotoxicity against human TZM-bl cells after 24 hrs by MTT assay; assay type: cell-based
How it was run: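 Uninfected PM-1 or TZM-bl cells were exposed to drug and viability measured by MTT dye reduction as a percentage of untreated controls. CC50 was derived by nonlinear regression.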

[25] = test system: Human immunodeficiency virus 1; assay: Antiviral activity against HIV-1 subtype CRF02_AG V022826 infected in human MT4 cells assessed as inhibition of viral replication relative to HIV-1 3B; assay type: functional; how it was run: as §1
[26] = test system: Human immunodeficiency virus 1; assay: Antiviral activity against HIV-1 SM007 harboring NNTRI 103N mutant infected in human MT4 cells assessed as inhibition of viral replication relative to HIV-1 3B; assay type: functional; how it was run: as §1
[27] = test system: Human immunodeficiency virus 1; assay: Antiviral activity against HIV-1 Bal infected in human TZM-bl cells after 24 hrs by luciferase reporter assay; conditions: Human immunodeficiency virus 1, Bal

## Cc1cc(C)c(Nc2ccnc(Nc3ccc(C#N)cc3)n2)c(C)c1 [DAPIVIRINE]
[1]
  Ratio IC50: 1.4
[2]
  Selectivity Index: 9273
[3]
  Ratio IC50: 0.8
[4]
  Ratio IC50: 1.5
[5]
  Ratio IC50: 0.7
[6]
  Ratio IC50: 1
[7]
  Ratio IC50: 1.5
[8]
  Ratio IC50: 0.7
[9]
  Ratio IC50: 1
[10]
  Ratio IC50: 1
[11]
  IC50: 8.32 nM
  IC90: 41.6 nM
[12]
  inhibition (INH): 90%
[13]
  Ratio IC50: 1
[14]
  Ratio IC50: 18
[15]
  IC50: 1.46 nM
  IC90: 10.2 nM
[16]
  inhibition (INH): 90%
[17]
  Ratio IC50: 17
[18]
  Selectivity Index: 8333
[19]
  Ratio IC50: 1.4
[20]
  Ratio IC50: 0.8
[21]
  inhibition (INH): 90%
[22]
  Selectivity Index: 20400
[23]
  Ratio IC50: 8
[24]
  CC50 at 24 h: 20400 nM
[25]
  Ratio IC50: 1
[26]
  Ratio IC50: 5
[27]
  IC50: 2.2 nM
